In the EternaBench riboswitch data:

Columns and labels:
MS2 coat protein [1] = experiment: apparent Kd, MS2 coat protein; higher = weaker binding; RNA-MaP array
In short: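 Incubations were done at room temperature with fluorescently labeled MS2 coat protein at 1.5 nM to 3 μM and designed RNAs transcribed on an Illumina sequencing chip from sequenced DNA templates, with or without input ligand. Apparent Kd is the median of binding curves fitted for each cluster. Designs with fewer than 10 measured clusters were excluded.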

MS2 coat protein [2] = experiment: apparent Kd, MS2 coat protein; higher = weaker binding; RNA-MaP array; FMN 200 µM where present
In short: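 Green signal from SNAP-549-labelled MS2 coat protein was normalised to red-channel RNA signal and to the median Fmax of control clusters. The protein was titrated from 0.7 or 1.5 nM, doubling to 3 µM, without and then with constant ligand, over designs transcribed by stalled E. coli RNA polymerase on Illumina sequencing-chip clusters, in 100 mM Tris-HCl pH 7.5, 80 mM KCl, 4 mM MgCl2, BSA, DTT, yeast tRNA and Tween-20. The apparent Kd is the median of filtered per-cluster binding-curve fits.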

[3] = designed as: ON switch for flavin mononucleotide, no ligand
[4] = ligand present: flavin mononucleotide, designed as: ON switch for flavin mononucleotide
[5] = designed as: OFF switch for flavin mononucleotide, no ligand
[6] = ligand present: flavin mononucleotide, designed as: OFF switch for flavin mononucleotide
[7] = designed as: ON switch for theophylline, no ligand
[8] = ligand present: theophylline, designed as: ON switch for theophylline

Sequence: AGCACAAAGUAGAAGGGUAGCACCGAUUUUCAUACAGGAUAUACGAAGGCAGGGUCAACAUGAGGAUCACCCAUGUUACCGCUU
- apparent Kd (MS2 coat protein [1]; [3]): 5.59 nM
- apparent Kd (MS2 coat protein [1]; [4]): 5.39 nM

Sequence: AGCAGCCCUAAAGGAUAUUUGCGCGAGCAAAGCAAAGAAGGUUAAGGGUGGGCUUCAGAGACUACAUGAGGAUCACCCAUGUCC
- apparent Kd (MS2 coat protein [1]; [3]): 448 nM
- apparent Kd (MS2 coat protein [1]; [4]): 112 nM

Sequence: AGCGCUUAACCAUAGGAUAUAUUGAUCAUUACAUGAGGAUCACCCAUGUGUCGAAGAAGGCAAUCAUAGAAGGAUGUCAUGUCGCU
- apparent Kd (MS2 coat protein [1]; [3]): 26.7 nM
- apparent Kd (MS2 coat protein [1]; [4]): 17.3 nM

Sequence: AGGAAACAUGAGGAUCACCCAUGUGAGGAUAUACAAAAGAGCGAAAGAAGAAAUUAAUGUAGAAGGCACGUCAA
- apparent Kd (MS2 coat protein [1]; [5]): 15.1 nM
- apparent Kd (MS2 coat protein [1]; [6]): 13.3 nM

Sequence: AGGAGACAUGAGGAUCACCCAUGUCCAGAUACCAGAAUGUCUUUGUUCCCUUGGCAGCUGUGGAAAUCUGACCUGCCUCGGUCUG
- apparent Kd (MS2 coat protein [1]; [7]): 14.2 nM
- apparent Kd (MS2 coat protein [1]; [8]): 15.7 nM

Sequence: AGGCUUAAAAUGGAGGAUAUCUGUCGCAAAACAUGAGGAUCACCCAUGUACAUAAUGGGCACCACAGAGAAGGCCAUGUACUUUUC
- apparent Kd (MS2 coat protein [1]; [3]): 27.5 nM
- apparent Kd (MS2 coat protein [1]; [4]): 11.7 nM

Sequence: AGGGAACAUGAGGAUCACCCAUGUGCCGAUACCAGUGAUUUUCAGCACCCUUGGCAGCGGAACCUUUGUUAUAUUAUUCUUAGGG
- apparent Kd (MS2 coat protein [1]; [7]): 36.7 nM
- apparent Kd (MS2 coat protein [1]; [8]): 28.2 nM

Sequence: AGUAAAGUAGAAGGAUAUCACGAACAUGAGGAUCACCCAUGUUAAGAUCGGCGUGAGACAACAGAUGAGAAGGACUAAUAUGCU
- apparent Kd (MS2 coat protein [1]; [5]): 10.9 nM
- apparent Kd (MS2 coat protein [1]; [6]): 10.2 nM

Sequence: AGUGGACUGAGGCAGGAUAUCUAUUCAGGAACAUGAGGAUCACCCAUGUCAUGAAAUGACUCGUGAGAGAAGGGCCGUCAACUUAU
- apparent Kd (MS2 coat protein [1]; [3]): 22.9 nM
- apparent Kd (MS2 coat protein [1]; [4]): 29.5 nM

Sequence: UUUUAACAUGAGGAUCACCCAUGUGAGGAUAUCGAAAUUUAUAUUUAUAUUAAUAUAACGAGAAGGCACAUUUU
- apparent Kd (MS2 coat protein [2]; [5]): 55.5 nM
- apparent Kd (MS2 coat protein [2]; [6]): 83.2 nM

Sequence: UUUUAACAUGAGGAUCACCCAUGUGAGGAUAUCGAAAUUUAUAUUUAUAUUUAUAUUUCGAGAAGGCACAUUUU
- apparent Kd (MS2 coat protein [2]; [5]): 176 nM
- apparent Kd (MS2 coat protein [2]; [6]): 156 nM

Sequence: UUUUACGUUUCGUAGCAGUGUCAUCGAGAAGGCCCUGACAUGAGGAUCACCCAUGUUGUUACAUGGGAGGAUAUCGAUGAUAAA
- apparent Kd (MS2 coat protein [2]; [3]): 15.9 nM
- apparent Kd (MS2 coat protein [2]; [4]): 5.75 nM

Sequence: UUUUACGUUUCGUAGCAGUGUCAUCGAGAAGGCCCUGACAUGAGGAUCACCCAUGUUGUUACAUGGGAGGAUAUCGAUGAUGGG
- apparent Kd (MS2 coat protein [2]; [3]): 41.3 nM
- apparent Kd (MS2 coat protein [2]; [4]): 6.93 nM

Sequence: UUUUACUUAGGAUAUACAUUUUUUUAUUUAUUUAUAAUAUUACAUGAGGAUCACCCAUGUAGAAGGGAGAUUUU
- apparent Kd (MS2 coat protein [2]; [5]): 77 nM
- apparent Kd (MS2 coat protein [2]; [6]): 63.4 nM

Sequence: UUUUCAUCAUCAGGAUAUUAACGUGGGCUACUUUAAGAAGGGAUAGUGGGAGAGCACGUGAAACAUGAGGAUCACCCAUGUUGU
- apparent Kd (MS2 coat protein [2]; [3]): 12.2 nM
- apparent Kd (MS2 coat protein [2]; [4]): 9.73 nM

Sequence: UUUUCUCGUGAGAAGGACAUGAGGAUCACCCAUGUAGGAUAUCGUGGGAGACAGGAAUUGAAUCUUCGGAUUCAAUUCCUGUCU
- apparent Kd (MS2 coat protein [2]; [3]): 104 nM
- apparent Kd (MS2 coat protein [2]; [4]): 8.82 nM

Sequence: UUUUCUUUUGUGAGGAUAUACUUCUUUUUCUUUUUGUAGAAGGCACAUGAGGAUCACCCAUGUUUUCUUUUCUC
- apparent Kd (MS2 coat protein [2]; [5]): 12.1 nM
- apparent Kd (MS2 coat protein [2]; [6]): 16 nM

Sequence: UUUUCUUUUGUGAGGAUAUACUUGUUUUUUUUUUUGUAGAAGGCACAUGAGGAUCACCCAUGUACUCUUUCCUG
- apparent Kd (MS2 coat protein [2]; [5]): 19.7 nM
- apparent Kd (MS2 coat protein [2]; [6]): 22.6 nM

Sequence: UUUUCUUUUGUGAGGAUAUACUUGUUUUUUUUUUUGUAGAAGGCACAUGAGGAUCACCCAUGUUUUCUUUUCUG
- apparent Kd (MS2 coat protein [2]; [5]): 17.1 nM
- apparent Kd (MS2 coat protein [2]; [6]): 19.4 nM

Sequence: UUUUGACAUGAGGAUCACCCAUGUGAGGAUAUGAUGCGAUCGUCGAAAGACGAUAGCAUCAGAAGGCACAUAUG
- apparent Kd (MS2 coat protein [2]; [5]): 112 nM
- apparent Kd (MS2 coat protein [2]; [6]): 336 nM

Sequence: UUUUGGUAAGGAUAUGCGUAGAUCUCGGAAACGAGAUCUACGCAGAAGGUACAUGAGGAUCACCCAUGUUGAUU
- apparent Kd (MS2 coat protein [2]; [5]): 24.2 nM
- apparent Kd (MS2 coat protein [2]; [6]): 83.3 nM

Sequence: UUUUGGUCAGGAUAUUGUUAGUUUAGUUGUUUGUAUUAGUUCGAGAAGGGACAUGAGGAUCACCCAUGUGAUUU
- apparent Kd (MS2 coat protein [2]; [5]): 99.2 nM
- apparent Kd (MS2 coat protein [2]; [6]): 102 nM

Sequence: UUUUUAAAUAUAGGAUAUGGAAACAUGAGGAUCACCCAUGUAUGAUAAGAUAAAUUAUGAUAUAGCCAGAAGGAUACAAUUUUU
- apparent Kd (MS2 coat protein [2]; [3]): 31.9 nM
- apparent Kd (MS2 coat protein [2]; [4]): 38.6 nM

Sequence: UUUUUCUGUGUGAGGAUAUACUUUGUUUGGUCGUUGUAGAAGGCACAUGAGGAUCACCCAUGUAGUUUGUUGUG
- apparent Kd (MS2 coat protein [2]; [5]): 23.9 nM
- apparent Kd (MS2 coat protein [2]; [6]): 33.1 nM

Sequence: UUUUUGUCAGGAUAUCGUUAAUUUAAUUGUUUGUAUUAGUUCGAGAAGGGACAUGAGGAUCACCCAUGUUUUUU
- apparent Kd (MS2 coat protein [2]; [5]): 23.9 nM
- apparent Kd (MS2 coat protein [2]; [6]): 39.6 nM

Sequence: UUUUUGUCAGGAUAUGCGUAGUAGAACAAUAGUACUACUACGUAGAAGGGACAUGAGGAUCACCCAUGUUCCUC
- apparent Kd (MS2 coat protein [2]; [5]): 14.4 nM
- apparent Kd (MS2 coat protein [2]; [6]): 20.5 nM
